Each block holds one molecule with its values, some of them ahead of it.
Key:
[1] = tested on: K562; experiment: Antiproliferative activity against human K562 cells after 5 days by MTT assay; assay type: functional, cell-based; details: K562, 120 h
Method in brief: (§1)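 Cells at about 2000 cells/mL (set by doubling time) in RPMI with 10% v/v FCS; compound from DMSO stock, seven twofold serial dilutions plus drug-free control, triplicate wells, 37 °C 5% CO2 for 5 days. MTT (3 mg/mL in PBS) added for 3 h, formazan dissolved in DMSO, OD read at 540 and 690 nm; IC50 derived graphically as percentage of control growth.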

[2] = tested on: K562; experiment: Cell cycle arrest in human K562 cells assessed as accumulation at S phase at 10 uL after overnight incubation by propidium iodide staining-based flow cytometry; assay type: functional
Method in brief: (§2)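 Fixed in cold 1:1 acetone:ethanol, washed in PBS, RNAse treated (37 °C, 15 min), stained with propidium iodide 50 µg/mL; DNA content read by flow cytometry, argon laser excitation 488 nm; percentage of cells per phase versus untreated control.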

[3] = tested on: L1210; experiment: Antiproliferative activity against mouse L1210 cells after 5 days by MTT assay; assay type: functional, cell-based; details: L1210, 120 h; method in brief: as §1
[4] = tested on: K562; experiment: Cell cycle arrest in human K562 cells assessed as accumulation at G0/G1 phase at 10 uL after overnight incubation by propidium iodide staining-based flow cytometry; assay type: functional; method in brief: as §2
[5] = tested on: A2780; experiment: Antiproliferative activity against human A2780 cells after 5 days by MTT assay; assay type: functional, cell-based; details: A2780, 120 h; method in brief: as §1
[6] = tested on: K562; experiment: Cytotoxicity against human K562 cells; assay type: functional, cell-based
Method in brief: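 K562 cells in RPMI with 10% v/v FCS, at about 2000 cells/mL. Drug in DMSO was serially diluted twofold to give seven concentrations, plus a drug-free control. Cells were plated in triplicate and incubated 5 days at 37 °C, 5% CO2. MTT (3 mg/mL stock) was added for 3 h, formazan dissolved in DMSO, and OD read at 540 and 690 nm. IC50 was found graphically as percent of control growth.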

[7] = Displacement of [3H]colchicine from tubulin
[8] = tested on: A549; experiment: Antiproliferative activity against human A549 cells after 5 days by MTT assay; assay type: functional, cell-based; details: A549, 120 h; method in brief: as §1
[9] = Inhibition of tubulin assembly by spectrophotometry
Method in brief: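 Tubulin (10–15 μM stock) in 0.1 M Mes, 1 mM EGTA, 0.5 mM MgCl2, pH 6.6, with GTP, compound in DMSO, assembled on cold at 0 °C then moved to 37 °C. Absorbance at 350 nm followed for 30 min against drug/GTP buffer blanks; change in optical density relative to untreated control gives IC50 for assembly inhibition.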

[10] = tested on: K562; experiment: Cell cycle arrest in human K562 cells assessed as accumulation at G2/M phase at 10 uL after overnight incubation by propidium iodide staining-based flow cytometry; assay type: functional; method in brief: as §2
[11] = tested on: P388; experiment: Antiproliferative activity against mouse P388 cells after 5 days by MTT assay; assay type: functional, cell-based; details: P388, 120 h; method in brief: as §1
[12] = Inhibition of tubulin assembly by turbidimetry assay

- IC50 [1]: 40 nM
SMILES: COc1ccc(/C=C(/C(=O)c2cc(OC)c(OC)c(OC)c2)c2ccc(OC)cc2)cc1

- IC50 [1]: 150 nM
SMILES: COc1ccc(/C=C(/C(=O)c2cc(OC)c(OC)c(OC)c2)c2ccc(N(C)C)cc2)cc1

- IC50 [1]: 450 nM
- IC50 [9]: 4200 nM
SMILES: COc1ccc(C(=Cc2ccc(OC)c(F)c2)C(=O)c2cc(OC)c(OC)c(OC)c2)cc1

- IC50 [1]: 500 nM
SMILES: COc1ccc(C=C(C(=O)c2cc(OC)c(OC)c(OC)c2)c2ccc(OC)cc2)cc1

- IC50 [1]: 790 nM
SMILES: COc1ccc(C=C(C(=O)c2cc(OC)c(OC)c(OC)c2)c2ccccc2)cc1F

- IC50 [1]: 380 nM
- IC50 [9]: > 10000 nM
SMILES: COc1ccc(/C=C(/C(=O)c2cc(OC)c(OC)c(OC)c2)c2ccccc2O)cc1O[Si](C)(C)C(C)(C)C

- IC50 [1]: 20 nM
SMILES: COc1ccc(/C=C(/C(=O)c2cc(OC)c(OC)c(OC)c2)c2ccccc2)cc1

- IC50 [3]: 36 nM
- IC50 [5]: 34 nM
- IC50 [1]: 49 nM
- IC50 [8]: 50 nM
- IC50 [9]: 5500 nM
- IC50 [11]: 28 nM
SMILES: COc1ccc(/C=C(/C(=O)c2cc(OC)c(OC)c(OC)c2)c2ccccc2O)cc1O
- Activity [2]: 18.1%
- Activity [4]: 6.5%
- Activity [10]: 75.4%

The next lines start with the molecule.

SMILES: COc1ccc(C=C(C(=O)c2cc(OC)c(OC)c(OC)c2)c2ccccc2)cc1[N+](=O)[O-]
- IC50 [1]: > 10000 nM

SMILES: COc1ccc(C(=Cc2ccc(OC)c([N+](=O)[O-])c2)C(=O)c2cc(OC)c(OC)c(OC)c2)cc1
- IC50 [1]: 2660 nM

SMILES: COc1ccc(/C=C(/C(=O)c2cc(OC)c(OC)c(OC)c2)c2ccc(OC)cc2OC)cc1
- IC50 [1]: 90 nM

SMILES: COc1cc(C(=O)C(=Cc2ccccc2)c2ccccc2)cc(OC)c1OC
- IC50 [1]: 6300 nM

SMILES: COc1ccc(/C=C\c2cc(OC)c(OC)c(OC)c2)cc1O [COMBRETASTATIN A4]
- Activity [2]: 23.3%
- IC50 [3]: 2.3 nM
- Activity [4]: 14%
- IC50 [5]: 1.9 nM
- IC50 [6]: 1.4 nM
- IC50 [1]: 3.2 nM
- Activity [7]: 92%
- IC50 [8]: 7.8 nM
- IC50 [9]: 3700 nM
- Activity [10]: 62.7%
- IC50 [11]: 3.1 nM

SMILES: COc1cc(C(=O)C(=Cc2ccccc2)c2ccc(C)cc2)cc(OC)c1OC
- IC50 [1]: 2970 nM

SMILES: COc1ccc(C=C(C(=O)c2cc(OC)c(OC)c(OC)c2)c2ccc(C)cc2)cc1F
- IC50 [1]: 570 nM
- IC50 [9]: 4400 nM

SMILES: COc1ccc(/C=C(/C(=O)c2cc(OC)c(OC)c(OC)c2)c2ccccc2O)cc1
- IC50 [1]: 370 nM
- IC50 [9]: > 10000 nM

SMILES: COc1ccc(/C=C(\C)C(=O)c2cc(OC)c(OC)c(OC)c2)cc1O
- Activity [2]: 32.8%
- IC50 [3]: 11 nM
- IC50 [12]: 460 nM
- Activity [4]: 10.7%
- IC50 [5]: 1.8 nM
- IC50 [1]: 4.4 nM
- IC50 [8]: 10 nM
- IC50 [9]: 3300 nM
- Activity [10]: 56.4%
- IC50 [11]: 26 nM

SMILES: COc1ccc(C=C(C(=O)c2cc(OC)c(OC)c(OC)c2)c2ccc(C)cc2)cc1O
- IC50 [1]: 32 nM
- IC50 [9]: 2600 nM

SMILES: COc1ccc(C(=Cc2ccccc2)C(=O)c2cc(OC)c(OC)c(OC)c2)cc1
- IC50 [1]: 4920 nM

SMILES: COc1ccc(C(=Cc2ccc(OC)c(O)c2)C(=O)c2cc(OC)c(OC)c(OC)c2)cc1
- Activity [2]: 34.6%
- IC50 [3]: 160 nM
- Activity [4]: 10.8%
- IC50 [5]: 10 nM
- IC50 [1]: 12 nM
- IC50 [8]: 680 nM
- IC50 [9]: 2100 nM
- Activity [10]: 54.6%
- IC50 [11]: 20 nM

SMILES: COc1ccc(/C=C(/C(=O)c2cc(OC)c(OC)c(OC)c2)c2ccccc2O)cc1F
- Activity [2]: 43.6%
- IC50 [3]: 60 nM
- Activity [4]: 10.6%
- IC50 [5]: 40 nM
- IC50 [1]: 60 nM
- IC50 [8]: 140 nM
- IC50 [9]: 7200 nM
- Activity [10]: 45.7%
- IC50 [11]: 530 nM

SMILES: COc1ccc(C=C(C(=O)c2cc(OC)c(OC)c(OC)c2)c2ccc(C)cc2)cc1[N+](=O)[O-]
- IC50 [1]: 2430 nM

SMILES: COc1ccc(C=C(C(=O)c2cc(OC)c(OC)c(OC)c2)c2ccc(C)cc2)cc1
- IC50 [1]: 760 nM

SMILES: COc1cc2c(c(OC)c1OC)-c1ccc(OC)c(=O)cc1[C@@H](NC(C)=O)CC2 [COLCHICINE]
- IC50 [12]: 2600 nM
